Active and inactive are the calls of the source. No rule for the calls is given here.
Tested on: not listed separately
Test: T7 lysis protection in EV36 bacteria – E. coli EV36, T7 phage, set 2, counter-screen for bacterial capsule biogenesis inhibitors, dose response (AID 504538)
Details: E. coli EV36 T7 phage lysis, OD600 3 h; at 100 µM (top of the series)
Procedure, shortened: (§1)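 Assay system: Escherichia coli EV36, K1 and K-12 hybrid strain; Buffer or medium: LB medium, culture diluted 1:100; Reagent: T7 bacteriophage infection after compound pre-exposure; Times: 1.5 h at 37 °C, then 3 h phage; Detection: optical density at 600 nm, 3 h after phage infection; Read-out: phage lysis inhibition from OD600; Replicates: quadruplicate.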

SMILES | phage lysis inhibition
CCN(CC)c1ccc2c(-c3ccc(S(=O)(=O)O)cc3S(=O)(=O)O)c3ccc(=[N+](CC)CC)cc-3oc2c1 | 110% (inactive)
COc1ccc(-c2cc(C(=O)O)c3ccccc3n2)cc1 | 102% (inactive)
N=C(N)SCCc1cccc(CCSC(=N)N)c1 | 99.9% (inactive)
Cc1cccc(-c2cc(C(=O)O)c3ccccc3n2)c1 | 102% (inactive)
O=C1c2c(O)ccc(O)c2C(=O)c2c(NCCNCCO)ccc(NCCNCCO)c21 | 140% (inactive)
O=C(Nc1cccc(C2=NCCN2)c1)Nc1cccc(C2=NCCN2)c1 | 88.6% (inactive)

Tested on: E. coli EV36 T7 phage lysis, OD600 3 h
Test: as above
Details: not given
Procedure, shortened: as §1

SMILES | IC50
NC(N)=N/N=C/c1ccc(OCc2ccccc2)cc1 | 45 µM (inactive)
COc1cc(/C=N/N=C(N)N)ccc1OCc1ccccc1Cl | 44 µM (inactive)

Reference: PubChem BioAssay AID504538 (Southern Research Specialized Biocontainment Screening …, 2011)
